Experimental data published in ChEMBL document CHEMBL1127424, “7-azetidinylquinolones as antibacterial agents. 2. Synthesis and biological activity of 7-(2,3-disubstituted-1-azetidinyl)-4-oxoquinoline- and -1,8-naphthyridine-3-carboxylic acids. Properties and structure-activity relationships of quinolones with an azetidine moiety” (J Med Chem, 1994).
Converted amounts (≈) assume the structure as drawn.

Experiments:
[1] = Measured ionization constant (pKa); assay type: physicochemical; settings: read-out: pKa1
Procedure, shortened: (§1)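 Spectrophotometric titration at 20 ± 1 °C, 0.1 M ionic strength, pH varied with H2SO4 or NaOH made up in the compound stock. Absorbance followed at compound-specific wavelengths chosen from 200–400 nm scans. pKa1 and pKa2 taken as the inflection points of the two-step absorbance vs pH curve.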

[2] = Dissociation constant (pKa); assay type: physicochemical; settings: read-out: pKa2; procedure, shortened: as §1
[3] = HPLC capacity factor (k'); assay type: ADME
Procedure, shortened: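 Ion-pair reversed-phase HPLC on ODS-2 (10 μm) at 45 °C. Mobile phase: 10 mM sodium heptanesulfonate plus 50 mM KH2PO4 (pH 3.5)–methanol 45:55, 1 mL/min. Samples at 100 μg/mL in DMF, injected in duplicate, UV 280 nm. k' = (tR − t0)/t0.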

[4] = AUC (0-4 hr) ug/ml/h; assay type: ADME, cell-free; design: time < 4 hr; concentration or dose not given beside the values; settings: plasma
Procedure, shortened: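 Mice dosed once orally at 50 mg/kg; blood taken from groups of six mice at 0.5, 1, 2 and 4 h. Serum drug assayed by disk agar diffusion bioassay (Bacillus subtilis ATCC 6633 on Seed Agar, 37 °C, 18 h), giving total activity.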

[5] = Solubility (buffer pH 7.4); assay type: physicochemical; settings: read-out: S
Procedure, shortened: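 Excess solid shaken in 0.05 M phosphate buffer pH 7.4 for 24 h at 25 °C. Suspension filtered through 0.22 μm, discarding the first portion. Filtrate diluted in 0.1 N HCl or 0.1 N NaOH and read by UV at the compound's absorbance maximum.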

Bacillus cereus = assay: In vitro minimum inhibitory concentration for Bacillus cereus ATCC 11778; assay type: functional
Procedure, shortened: (§2)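 Serial 2-fold agar dilution in Mueller Hinton medium, run alongside a reference quinolone. Inoculum adjusted to 10⁸ cfu/mL; compound range 0.007–16 μg/mL.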

Bacillus subtilis = assay: In vitro minimum inhibitory concentration for Bacillus subtilis ATCC 6633; assay type: functional; procedure, shortened: as §2
Escherichia coli = assay: In vitro minimum inhibitory concentration for Escherichia coli ATCC 10799; assay type: functional; procedure, shortened: as §2
Enterobacter cloacae = assay: In vitro minimum inhibitory concentration for Enterobacter cloacae ATCC 23355; assay type: functional
Klebsiella pneumoniae = assay: In vitro minimum inhibitory concentration to inhibit Klebsiella pneumoniae ATCC 10031; assay type: functional; procedure, shortened: as §2
Mus musculus [6] = assay: Evaluation of efficacy on systemic infections Escherichia coli HM-42, after oral administration in mice; assay type: functional
Procedure, shortened: (§3)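 Single oral dose given immediately after infection, one of four doses per group, chosen from in vitro activity. Survival scored after one week. ED50 (total mg/kg protecting 50%) interpolated from survival rates.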

Mus musculus [7] = assay: Evaluation of efficacy on systemic infections Pseudomonas aeruginosa HS-116, after oral administration in mice; assay type: functional; procedure, shortened: as §3
Mus musculus [8] = assay: Evaluation of efficacy on systemic infections Staphylococcus aureus HS-93, after oral administration in mice; assay type: functional; procedure, shortened: as §3
Morganella morganii = assay: In vitro minimum inhibitory concentration for Morganella morganii ATCC 8019; assay type: functional; procedure, shortened: as §2
Proteus vulgaris = assay: In vitro minimum inhibitory concentration for Proteus vulgaris ATCC 8427; assay type: functional; procedure, shortened: as §2
[9] = system: Staphylococcus epidermidis; assay: In vitro minimum inhibitory concentration for Staphylococcus epidermidis ATCC 155-1; assay type: functional; procedure, shortened: as §2
Staphylococcus aureus = assay: In vitro minimum inhibitory concentration for Staphylococcus aureus ATCC 25178; assay type: functional; procedure, shortened: as §2
Enterococcus faecalis = assay: In vitro minimum inhibitory concentration for Streptococcus faecalis ATCC 10541; assay type: functional; procedure, shortened: as §2
Pseudomonas aeruginosa = assay: In vitro minimum inhibitory concentration for Pseudomonas aeruginosa ATCC 10145; assay type: functional; procedure, shortened: as §2

SMILES | pKa [1] | pKa [2] | Log k' [3] | AUC [4] [ng·h/mL] | solubility [5] [µg/mL] | MIC (Bacillus cereus) [µg/mL] | MIC (Bacillus subtilis) [µg/mL] | MIC (Escherichia coli) [µg/mL] | MIC (Enterobacter cloacae) [µg/mL] | MIC (Klebsiella pneumoniae) [µg/mL] | MIC (Morganella morganii) [µg/mL] | MIC (Proteus vulgaris) [µg/mL] | MIC [9] [µg/mL] | MIC (Staphylococcus aureus) [µg/mL] | MIC (Enterococcus faecalis) [µg/mL] | MIC (Pseudomonas aeruginosa) [µg/mL] | ED50 (Mus musculus [6]) [mg/kg] | ED50 (Mus musculus [7]) [mg/kg] | ED50 (Mus musculus [8]) [mg/kg]
C[C@H]1[C@@H](N)CN1c1cc2c(cc1F)c(=O)c(C(=O)O)cn2C1CC1 | – | – | 0.0457 | 3700 | 6.1 (≈ 18.4 µM) | 0.06 (≈ 0.181 µM) | 0.03 (≈ 0.0905 µM) | 0.06 (≈ 0.181 µM) | 0.03 (≈ 0.0905 µM) | 0.03 (≈ 0.0905 µM) | 0.03 (≈ 0.0905 µM) | 0.06 (≈ 0.181 µM) | 0.06 (≈ 0.181 µM) | 0.12 (≈ 0.362 µM) | 0.5 (≈ 1.51 µM) | 0.5 (≈ 1.51 µM) | 20 | 277 | 36.7
C[C@H]1[C@H](N)CN1c1c(F)cc2c(=O)c(C(=O)O)cn(-c3ccc(F)cc3F)c2c1F | – | – | 0.2644 | 22300 | 23.4 (≈ 55.5 µM) | 0.12 (≈ 0.285 µM) | 0.06 (≈ 0.142 µM) | 0.12 (≈ 0.285 µM) | 0.06 (≈ 0.142 µM) | 0.06 (≈ 0.142 µM) | 0.25 (≈ 0.593 µM) | 0.5 (≈ 1.19 µM) | 0.12 (≈ 0.285 µM) | 0.12 (≈ 0.285 µM) | 1 (≈ 2.37 µM) | 1 (≈ 2.37 µM) | 2.3 | 61 | 10
C[C@H]1[C@H](N)CN1c1nc2c(cc1F)c(=O)c(C(=O)O)cn2-c1ccc(F)cc1F | – | – | 0.1417 | 25800 | 10.4 (≈ 25.7 µM) | 0.25 (≈ 0.618 µM) | 0.06 (≈ 0.148 µM) | 0.25 (≈ 0.618 µM) | 0.12 (≈ 0.297 µM) | 0.06 (≈ 0.148 µM) | 0.25 (≈ 0.618 µM) | 1 (≈ 2.47 µM) | 0.25 (≈ 0.618 µM) | 0.12 (≈ 0.297 µM) | 1 (≈ 2.47 µM) | 1 (≈ 2.47 µM) | 3.3 | 140 | 8.9
C[C@@H]1[C@@H](CN)CN1c1cc2c(cc1F)c(=O)c(C(=O)O)cn2C1CC1 | – | – | -0.0607 | 0 | – | 1 (≈ 2.9 µM) | 0.06 (≈ 0.174 µM) | 0.12 (≈ 0.347 µM) | 0.12 (≈ 0.347 µM) | 0.06 (≈ 0.174 µM) | 1 (≈ 2.9 µM) | 1 (≈ 2.9 µM) | 0.25 (≈ 0.724 µM) | 0.25 (≈ 0.724 µM) | 1 (≈ 2.9 µM) | 2 (≈ 5.79 µM) | 60.5 | 355 | 95
C[C@H]1[C@H](N)CN1c1c(F)cc2c(=O)c(C(=O)O)cn(-c3ccc(F)cc3)c2c1F | – | – | 0.1875 | 31400 | 11.2 (≈ 27.8 µM) | 0.25 (≈ 0.62 µM) | 0.12 (≈ 0.298 µM) | 0.12 (≈ 0.298 µM) | 0.12 (≈ 0.298 µM) | 0.12 (≈ 0.298 µM) | 0.25 (≈ 0.62 µM) | 0.5 (≈ 1.24 µM) | 0.12 (≈ 0.298 µM) | 0.25 (≈ 0.62 µM) | 2 (≈ 4.96 µM) | 2 (≈ 4.96 µM) | 2.5 | 54.6 | 5.7
C[C@H]1[C@H](N)CN1c1c(F)cc2c(=O)c(C(=O)O)cn(-c3ccc(F)cc3F)c2c1Cl | – | – | 0.3553 | 32300 | 16.5 (≈ 37.7 µM) | 0.03 (≈ 0.0685 µM) | 0.03 (≈ 0.0685 µM) | 0.06 (≈ 0.137 µM) | 0.12 (≈ 0.274 µM) | 0.12 (≈ 0.274 µM) | 0.25 (≈ 0.571 µM) | 0.25 (≈ 0.571 µM) | 0.06 (≈ 0.137 µM) | 0.12 (≈ 0.274 µM) | 0.25 (≈ 0.571 µM) | 0.5 (≈ 1.14 µM) | 3.6 | 86.9 | 4.3

Further lines, with some results ahead:

pKa [1] | pKa [2] | Log k' [3] | AUC [4] [ng·h/mL] | solubility [5] [µg/mL] | MIC (Bacillus cereus) [µg/mL] | MIC (Bacillus subtilis) [µg/mL] | MIC (Escherichia coli) [µg/mL] | MIC (Enterobacter cloacae) [µg/mL] | MIC (Klebsiella pneumoniae) [µg/mL] | MIC (Morganella morganii) [µg/mL] | MIC (Proteus vulgaris) [µg/mL] | MIC [9] [µg/mL] | MIC (Staphylococcus aureus) [µg/mL] | MIC (Enterococcus faecalis) [µg/mL] | MIC (Pseudomonas aeruginosa) [µg/mL] | SMILES | ED50 (Mus musculus [6]) [mg/kg] | ED50 (Mus musculus [7]) [mg/kg] | ED50 (Mus musculus [8]) [mg/kg]
6.54 | 8.56 | 0.0215 | – | – | – | – | – | – | – | – | – | – | – | – | – | CNC1CN(c2cc3c(cc2F)c(=O)c(C(=O)O)cn3C2CC2)C1 | – | – | –
6.58 | 8.55 | -0.1249 | – | – | – | – | – | – | – | – | – | – | – | – | – | CC1(N)CN(c2cc3c(cc2F)c(=O)c(C(=O)O)cn3C2CC2)C1 | – | – | –
– | – | 0.0813 | 9000 | 23.6 (≈ 67.6 µM) | 0.12 (≈ 0.344 µM) | 0.06 (≈ 0.172 µM) | 0.12 (≈ 0.344 µM) | 0.06 (≈ 0.172 µM) | 0.12 (≈ 0.344 µM) | 0.012 (≈ 0.0344 µM) | 0.25 (≈ 0.716 µM) | 0.12 (≈ 0.344 µM) | 0.012 (≈ 0.0344 µM) | 1 (≈ 2.86 µM) | 1 (≈ 2.86 µM) | C[C@H]1[C@@H](N)CN1c1c(F)cc2c(=O)c(C(=O)O)cn(C3CC3)c2c1F | 6.2 | 123 | 18.6
6.47 | 8.65 | 0.0875 | – | 0.7 (≈ 2.03 µM) | – | – | – | – | – | – | – | – | – | – | – | CNC1(C)CN(c2cc3c(cc2F)c(=O)c(C(=O)O)cn3C2CC2)C1 | – | – | –
6 | 8.14 | 0.584 | – | 58 (≈ 160 µM) | – | – | – | – | – | – | – | – | – | – | – | CN(C)C1CN(c2c(F)cc3c(=O)c(C(=O)O)cn(C4CC4)c3c2F)C1 | – | – | –
6.18 | 8.44 | 0.039 | – | 1.7 (≈ 4.87 µM) | – | – | – | – | – | – | – | – | – | – | – | CNC1CN(c2c(F)cc3c(=O)c(C(=O)O)cn(C4CC4)c3c2F)C1 | – | – | –
